# An excerpt weighted towards active compounds, which were near 2.5% of everything screened.
# MLL AF4-AF9 inh: inhibitors of AF4 peptide binding to AF9, primary screen, biochemical, AlphaScreen, biotin-AF4 peptide, FLAG-AF9, single point | inhibition, % at 10 µM | actives 0.47% (n = 350,000);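 active means every replicate reaching a set inhibition limit, whatever the replicate mean, cut at about 25% in these data; inconclusive means mean inhibition reaches that limit but some replicates miss it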
# Target sequence (P42568 whole entry, looked up): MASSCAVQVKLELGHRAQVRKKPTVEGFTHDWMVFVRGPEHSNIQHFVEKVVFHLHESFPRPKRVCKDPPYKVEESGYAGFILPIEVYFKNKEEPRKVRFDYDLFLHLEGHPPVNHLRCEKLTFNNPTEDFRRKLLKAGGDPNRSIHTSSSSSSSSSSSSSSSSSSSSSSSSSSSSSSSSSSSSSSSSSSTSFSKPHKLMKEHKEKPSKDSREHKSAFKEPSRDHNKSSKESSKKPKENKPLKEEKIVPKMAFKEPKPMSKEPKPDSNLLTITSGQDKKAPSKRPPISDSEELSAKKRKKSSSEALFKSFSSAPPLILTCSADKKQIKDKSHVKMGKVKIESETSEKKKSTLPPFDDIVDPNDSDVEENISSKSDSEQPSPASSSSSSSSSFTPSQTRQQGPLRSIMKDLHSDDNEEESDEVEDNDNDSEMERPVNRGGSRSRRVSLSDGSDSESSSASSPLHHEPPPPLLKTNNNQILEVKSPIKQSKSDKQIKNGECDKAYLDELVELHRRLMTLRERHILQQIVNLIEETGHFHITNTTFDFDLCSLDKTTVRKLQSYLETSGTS
# Env fusion inh: inhibitors of HIV-1 Env-driven cell-cell fusion, primary screen, HeLa-JRFL effector, CEM21 target cells, luciferase; inhibition, % at 12.3 µM; actives 1.1% (n = 360,000); AID 651610, 2012;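 active means mean replicate inhibition score of at least 50 and every replicate individually at or above 50; inconclusive means only one of the two criteria met; inactive means mean below 50 and not all replicates reaching 50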
# EWS-Fli inh: EWS/Fli-driven NR0B1 reporter inhibitors, primary screen, A673 cells, NR0B1 luciferase, luminescence, MLPCN library; inhibition, % at 12.6 µM; AID 651661, 2012; actives 0.67% (n = 350,000); viability-normalised;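 active means mean inhibition of at least 50% after viability correction, with every replicate also passing that limit; inconclusive means mean reaches 50% but only one of two replicates passes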;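 further: firefly luciferase signal divided by Alamar Blue viability fluorescence both relative to DMSO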
# N-glyco inh: increase of ERlucT glycosylation luciferase signal, primary screen, N-linked glycosylation inhibitor project, D54 ERlucT cells, luminescence, set 2 | D54 ERlucT glycosylation luciferase reporter, 24 h; percent of 100 nM tunicamycin response | reporter increase, % at 12.5 µM | actives 0.23% (n = 360,000);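 active means mean luciferase reporter signal, scaled so untreated is 0 and the glycosylation-blocking control 100, at or above a set limit in every replicate; inconclusive means mean reaches the limit but not every replicate does; inactive means mean below the limit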;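 further: luciferase carries N-glycosylation sites so blocking glycosylation raises the light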
# FN deposition inh: inhibitors of fibronectin matrix deposition, primary screen, AH1F cells, Alexa488-fibronectin fluorescence, plate reader. actives 0.086% (n = 350,000). AH1F fibroblasts, overnight. inhibition, % at 12.6 µM. AID 743247, 2014;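 active means mean inhibition across replicates of 30% or more, regardless of how many single replicates reach that level; inconclusive means mean under 30% yet at least half of replicates reach 30%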
#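 Material: AH1F fibroblast monolayer depositing Alexa488-labelled fibronectin into matrix | Input: 10000 AH1F cells/well | Medium: DMEM plus 2% serum, read in PBS | Reagent: Alexa488-fibronectin, 24 nM final in well | Compound dosing: One dose per compound, pinned | Schedule: 1 h adhesion, overnight exposure | Measured by: Fluorescence at 485 nm excitation, 525 nm emission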
# PAX8 inh HTS: inhibitors of PAX8-driven TPO luciferase reporter, primary screen, RMG-I cells, single concentration. SteadyGlo, 24 h. inhibition, % at 12.6 µM. actives 1.2% (n = 360,000). AID 652154, 2013;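 active means mean replicate inhibition at least 60% with every replicate also reaching 60%; inconclusive means only one of the two criteria is met; inactive means mean below 60% and not all replicates reaching 60%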;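 further: luciferase light reporting Pax8 driven TPO promoter activity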
# Numbers stand for hits; – = inactive; ? = inconclusive; · = no result given; [ ] = remark or other dose.
SMILES,MLL AF4-AF9 inh,Env fusion inh,EWS-Fli inh,N-glyco inh,FN deposition inh,PAX8 inh HTS
CCCCn1c(NCc2ccc(N(C)C)cc2)nc2ccccc21,29,–,–,–,–,–
C[C@@H]1CNC(=O)c2c(C(=O)N3CCN(c4ccccc4)CC3)ncn21,–,89,–,·,–,–
Cc1ccsc1/C=N/NC(=O)c1cc(-c2ccncc2)nc2ccccc12,–,–,–,–,·,69
CCCn1cnc2cc(NCc3ccccn3)ccc21,42.5,–,–,–,–,–
C[C@H](CO)N1C[C@H](C)[C@@H](CN(C)S(C)(=O)=O)Oc2ccc(NC(=O)C3CCCCC3)cc2CC1=O,–,–,–,·,·,–
Cc1c(C(=O)N(Cc2ccccc2)C2CCS(=O)(=O)C2)oc2ccccc12 (stereo not drawn),?,–,–,–,–,–
CCOc1ccc2nc(NC(=O)c3ccccn3)sc2c1,–,–,70.4,–,–,–
CCC(=O)N1C[C@@H](C)[C@H](OC)CN(C)C(=O)c2ccc(NC(=O)c3ccccc3)cc2OC[C@@H]1C,–,–,–,·,–,–
CCS(=O)(=O)N1Cc2ccccc2CC1C(=O)Nc1nnc(SCc2c(Cl)cccc2Cl)s1 (stereo not drawn),–,·,–,–,–,113.3
O=C(NN=Cc1ccc(F)c(F)c1)c1ccc(NS(=O)(=O)c2cccs2)cc1,33.3,–,–,–,–,·
CCOC(=O)c1sc(NC(=O)c2cc3ccccc3o2)nc1C,–,–,87,–,–,–
COc1ccc(C(=O)N/C(=C\c2cn(C)c3ccccc23)C(=O)OCC(C)C)cc1,–,·,–,–,–,70
Cc1noc(C)c1S(=O)(=O)N(C)C[C@H]1OCCCC[C@@H](C)Oc2ccc(NC(=O)NC3CCCCC3)cc2C(=O)N([C@@H](C)CO)C[C@H]1C,–,–,–,·,·,–
COc1ccc(C(O)(CCC(C)C)C(CN2CCOCC2)c2ccccc2)cc1 (stereo not drawn),–,73,–,–,–,–
COCCN=c1scc(-c2cccs2)n1/N=C/c1ccc(O)c(O)c1O,53,–,–,–,–,–
Cc1ncc(CN2CCCC(C(=O)Nc3ccc(-c4cscn4)cc3)C2)cn1 (stereo not drawn),–,–,–,–,–,–
CCCCCCCCn1ccc(=N)cc1,–,–,–,–,–,–
COc1ccccc1-c1cc(C(=O)N/N=C/c2sccc2C)c2ccccc2n1,·,·,·,–,·,·
O=C(CN1CCCC1)Nc1ccc(Oc2ccc(NC(=O)CN3CCCC3)cc2)cc1,·,–,·,–,30.2,–
C[C@@H]1CN([C@@H](C)CO)C(=O)c2cc(-c3ccc(F)cc3)cnc2O[C@@H]1CN(C)C(=O)CN(C)C,–,–,–,·,–,·
O=C(CN1CCOCC1)N1CC(=O)N2[C@@H](CO)[C@H](c3ccc(/C=C/c4ccccc4)cc3)[C@@H]2C1,–,·,–,·,·,–
Cc1nc2ccccc2cc1OCc1ccc(Cl)cc1,·,–,·,–,–,–
N#Cc1cccc(-c2ccc(C3[C@@H]4CN(S(=O)(=O)c5ccccc5)C[C@H]3N4)cc2)c1 (stereo partly drawn),–,·,–,·,–,–
O=C(c1ccncc1)N1CCN(c2cc(-c3ccccc3)nc3cc(-c4cccc(Cl)c4)nn23)CC1,–,?,–,–,–,68
COc1ccccc1-c1ccc(C2[C@@H]3CN(S(=O)(=O)c4ccccc4)C[C@H]2N3)cc1 (stereo partly drawn),·,·,53,·,–,–
SMILES,MLL AF4-AF9 inh,Env fusion inh,EWS-Fli inh,N-glyco inh,FN deposition inh,PAX8 inh HTS
Oc1cc(NCc2ccc(Cl)cc2)cc2cccnc12,–,–,–,–,–,–
O=C(NCc1ccccc1)c1ccc(-c2cn[nH]c2)c2ccoc12,–,–,–,–,34.7,–
CCN1CCN(c2ccc(S(=O)(=O)N3CCCCC3)cc2NC(=O)/C=C/c2ccc(F)cc2)CC1,–,–,–,–,–,–
N#Cc1ccc(C(=O)OCC(=O)NC(=O)NCc2ccccc2)cc1,–,–,–,–,–,–
Cc1csc(NC(=O)CSc2nnc(-c3ccc(Cl)cc3)n2N)n1,·,–,·,–,–,·
Cc1cccc(C(O)C(O)c2cccc(C)n2)n1 (stereo not drawn),–,–,–,–,·,–
COc1ccc2c3c([nH]c2c1)[C@@H](CO)N(C(=O)CN(C)C)CC31CCN(Cc2ccccc2Cl)CC1,30.1,·,–,·,·,–
CCN1CCN(C(=O)C(C)Nc2ccc(OC)cc2OC)CC1 (stereo not drawn),26,–,–,–,–,–
CN1CCN(C(=O)[C@@H]2[C@@H](CO)[C@@H]3Cn4c(ccc(-c5cncnc5)c4=O)[C@@H]3N2CC2CCCC2)CC1,–,·,–,·,·,·
Cn1cc(C(CC(=O)O)C(=O)O)c2ccccc21 (stereo not drawn),–,·,–,–,·,·
O=C1[C@H](Cc2ccccc2)NCC=CC[C@@H](c2ccco2)N1Cc1ccccc1,–,–,–,–,–,–
CCCCCCC[C@@H](C/C=C/CCC(=O)N(C)C/C(=C/Cl)C/C(=C\C(=O)N1C[C@H](O)CC1=O)OC)OC,–,–,–,–,–,–
Cc1nn(C)c(C)c1CNC(=O)c1cc2n(n1)C(C(F)(F)F)CC(c1cccs1)N2 (stereo not drawn),–,·,–,–,·,·
Cc1ccc(S(=O)(=O)N(C)C[C@H]2Oc3cc(C#Cc4ccncc4)ccc3S(=O)(=O)N([C@H](C)CO)C[C@H]2C)cc1,–,·,–,·,–,89
Cc1sc2nc(CN3CCOCC3)nc(Cl)c2c1C,–,–,–,–,–,–
COc1ccc(-c2nc(CS(=O)CC(=O)NCc3ccco3)c(C)o2)cc1OC (stereo not drawn),–,73,–,–,–,–
COc1ccc(/C=N/NC(=O)c2[nH]nc3c2CCc2ccccc2-3)cc1OC,–,–,53,?,–,–
O=C(Nc1cc2ccccc2oc1=O)c1ccccc1,–,–,73.9,–,–,–
O=C(Nc1cccc(Cl)c1)Nc1cc(S(=O)(=O)N2CCCCC2)ccc1Cl,–,–,–,–,–,75
CCCNC(=O)COC(=O)/C=C/c1ccc2c(c1)OCO2,–,·,–,–,–,69
COc1cc(C(=O)OCCc2cc3ccccc3c(=O)o2)cc(OC)c1OC,–,–,–,27.0,–,–
C[C@@]12C(=O)Nc3ccc(F)cc3C(=O)N1[C@H]1c3cc(Br)ccc3OC[C@@H]1[C@@H]2c1ccccc1,–,57,–,–,–,–
Cc1ccc(-n2nnnc2CNC(=O)c2ccc([N+](=O)[O-])o2)cc1C,–,–,–,–,–,84.3
CCS(=O)(=O)N1CC2(C1)[C@@H](c1ccccc1)[C@@H](CO)N2CCC(F)(F)F,–,·,–,·,·,–
CC[C@H](C)[C@H](NC(N)=O)C(=O)Nc1ccc(C)cc1,–,–,–,–,–,–

# Source: PubChem (Broad Institute)
